Rpn11 block: blocks the human proteasome subunit Rpn11; human 26S proteasome, Ub4-pepOG fluorescence polarization; 20S core pre-blocked with epoxomicin; inhibition, % at 20 µM; 360,000 compounds, 0.59% hits; AID 588493;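 active = inhibition at 20 µM, scaled to each plate's controls, above about 33%, limit read from the data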
CSN deneddyl inh: inhibitors of human CSN-mediated cullin deneddylation; 360,000 compounds, 0.38% hits; Q92905; Purified CSN, SCF-Nedd8-OG deneddylation, fluorescence polarization; inhibition, % at 12.5 µM;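 active = pattern-corrected inhibition above about 35%, with an unprinted fluorescence ratio check between 0.5 and 1.5, limit read from the data, passing the limit was not always enough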;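 note: 0% = enzyme with substrate and 100% = substrate without enzyme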
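Test system: purified human Csn5 enzyme expressed in HEK293T cells. Amount: 0.24 nM enzyme. Reagent: SCFSkp2-Nedd8OG substrate at 10 nM final. Schedule: 90 min incubation of compound, enzyme and substrate at room temperature. Detection: fluorescence polarization. Read-out: % inhibition of substrate cleavage by Csn5.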
TPT1 inh: inhibitors of Candida albicans tRNA 2'-phosphotransferase TPT1; recombinant caTPT1, FP RNA substrate dephosphorylation; inhibition, % at 5 µM; 300,000 compounds, 0.81% hits; AID 1962;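 active = inhibition above the mean of all tested compounds plus 3 SD, set per screening campaign, cut at about 24% in these data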;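 note: plate controls were DMSO alone for no effect and ferristatin control at 100 nM for full effect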
IDE cell activ: boosts human insulin-degrading enzyme activity in HEK cells. 340,000 compounds, 0.073% hits. FAbeta-B cleavage, fluorescence polarization; 0% vehicle, 100% cell-free pure enzyme wells. activation, % at 5.96 µM;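 active = activation above the mean of all tested compounds plus 3 SD, set per screening campaign, cut at about 17% in these data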
Target sequence (P14735 whole entry, looked up): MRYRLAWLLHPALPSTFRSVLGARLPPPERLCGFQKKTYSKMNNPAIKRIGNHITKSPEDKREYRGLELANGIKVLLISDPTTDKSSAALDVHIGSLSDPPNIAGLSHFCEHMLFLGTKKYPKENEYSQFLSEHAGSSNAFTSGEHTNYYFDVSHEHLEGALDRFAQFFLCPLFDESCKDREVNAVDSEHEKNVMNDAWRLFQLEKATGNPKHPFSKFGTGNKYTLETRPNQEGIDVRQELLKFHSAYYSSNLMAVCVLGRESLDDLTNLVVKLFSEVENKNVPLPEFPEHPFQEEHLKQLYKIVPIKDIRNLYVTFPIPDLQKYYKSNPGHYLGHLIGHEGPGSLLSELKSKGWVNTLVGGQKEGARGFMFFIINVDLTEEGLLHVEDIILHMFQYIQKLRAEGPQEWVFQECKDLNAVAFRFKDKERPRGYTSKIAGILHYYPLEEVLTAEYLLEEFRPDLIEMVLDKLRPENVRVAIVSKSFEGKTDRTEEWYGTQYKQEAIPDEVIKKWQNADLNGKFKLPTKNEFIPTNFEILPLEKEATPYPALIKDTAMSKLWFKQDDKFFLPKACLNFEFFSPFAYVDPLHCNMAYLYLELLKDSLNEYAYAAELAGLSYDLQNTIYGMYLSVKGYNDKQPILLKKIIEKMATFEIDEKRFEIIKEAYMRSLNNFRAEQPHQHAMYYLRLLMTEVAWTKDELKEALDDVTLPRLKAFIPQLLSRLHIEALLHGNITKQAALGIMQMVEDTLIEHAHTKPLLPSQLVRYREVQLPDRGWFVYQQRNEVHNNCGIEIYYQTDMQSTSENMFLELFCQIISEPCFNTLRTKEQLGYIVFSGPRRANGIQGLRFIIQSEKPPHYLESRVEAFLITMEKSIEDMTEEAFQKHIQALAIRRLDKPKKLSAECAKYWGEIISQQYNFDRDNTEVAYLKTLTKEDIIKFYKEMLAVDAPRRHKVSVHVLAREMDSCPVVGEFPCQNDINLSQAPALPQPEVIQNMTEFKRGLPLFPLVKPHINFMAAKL
HNF4A DNA FP: change in binding of human HNF4 alpha to DNA; P41235; HNF4a-FITC DNA binding, fluorescence polarization, 1 h; activity change, % at 10 µM; 360,000 compounds, 0.3% hits; in the data active = activity change above about 30%, passing the limit was not always enough
IDE inh: cellular human IDE inhibition. 320,000 compounds, 0.41% hits. AID 434962. HEK cells, FAbetaB cleavage, fluorescence polarization. inhibition, % at 5.59 µM. P14735;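 active = percent inhibition above the average of all tested compounds plus 3 SD, set per screening campaign, cut at about 16% in these data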;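 note: IDE supplied by intact live HEK cells; FP after avidin binding of uncleaved biotin substrate so inhibition keeps polarization high; 0% = DMSO wells and 100% = 60 µM reference IDE inhibitor Ii1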
TPT1 inh confirm: confirmation of Candida albicans TPT1 inhibitors; recombinant caTPT1, fluorescence polarization, RNase T1 coupled; 2,400 compounds, 74% hits; inhibition, % at 5 µM; shares compounds with TPT1 inh; AID 2149;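 active = inhibition above the primary screen limit, the mean inhibition of all tested compounds plus 3 SD, cut at about 25% in these data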
RNase T1 inh: RNase T1 inhibition in TPT1 counter-screen; shares compounds with TPT1 inh; RNase T1 cleavage, fluorescence polarization, 1536-well; inhibition, % at 5 µM; 2,400 compounds, 83% hits; AID 2153;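 active = inhibition above the solvent-only control well mean plus 3 SD, limit set per screening run, cut at about 23% in these data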;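 note: plate controls were DMSO wells with enzyme for no effect and wells without RNase T1 for full effect; inhibitors block cleavage so intact labeled substrate keeps polarization high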
* marks the source's active call; other numbers are inactive results; · = no result given; ! = not active in a repeat. An excerpt weighted towards active compounds, which were near 1.7% of everything screened.

SMILES	Rpn11 block	CSN deneddyl inh	TPT1 inh	IDE cell activ	HNF4A DNA FP	IDE inh	others
CCOC(=O)C1=CCC(c2ccc(CC)cc2)N(S(=O)(=O)c2ccc(C)cc2)C1 (stereo not given)	-1	0	·	·	-1	·
OC[C@@H]1CN(CCN2CCOCC2)C[C@H](n2cnc3c(N4CCCC4)ncnc32)O1	-5	0	·	·	-1	·
CC1(C)CC(=O)C(C2=NC3(CCCCCC3)Cc3ccccc32)=C(O)C1	5	1	28*	-2	2	0	TPT1 inh confirm=-1;RNase T1 inh=4
Cc1ccc(-n2cc(C(=O)c3cc(Cl)ccc3O)cc(C#N)c2=O)cc1	39	-10	13	-5	7	5
CC1C/C(=C/c2cccs2)C(=O)/C(=C/c2cccs2)C1 (stereo not given)	36	23	26*	0	22	2	TPT1 inh confirm=10;RNase T1 inh=14
CN(C)S(=O)(=O)c1cccc(NC(=O)CSc2ncnc3ccccc23)c1	1	5	0	-9	-3	4
CCCN(CCC)C1=N/C(=C\c2ccco2)C(=O)N1c1ccccc1	12	15	26*	6	2	-6	TPT1 inh confirm=15;RNase T1 inh=22*
CCCC1=[N+](CC(=O)c2ccc(C)cc2)CCn2cccc21	12	-6	62*	5	2	-2	TPT1 inh confirm=10;RNase T1 inh=11
COc1cccc(-c2ccc(C3=CC(=O)CC(C)(C)C3=O)cc2)c1OC	-3	3	·	·	-2	·
Cc1cc(C)cc(NC(=O)CSc2nnc(CN3CCOCC3)n2C)c1	-5	-3	-3	-15	6	10
CCN1CCc2c(sc(NC(=O)c3ccc(S(=O)(=O)N(C)c4ccccc4)cc3)c2C(=O)NC)C1	-33	19	133*	-35	27	14	TPT1 inh confirm=150*;RNase T1 inh=145*
O=C(NCC[C@H]1CC[C@@H](NC(=O)C2CCC2)[C@@H](CO)O1)c1cc(Cl)cc(Cl)c1	·	-5	·	·	-2	·
COc1ccc(OCCSc2nnc(CCNC(=O)c3ccc(Cl)c(Cl)c3)n2C)cc1	-61	4	-4	-7	-6	2
CCOc1cc(OCC)cc(C(=O)N2CCC[C@H]2C(=O)N2CCC[C@H]2C(=O)N[C@H](C)c2ccccc2)c1	·	1	·	·	-2	·
Cc1noc(C)c1S(=O)(=O)N(C)C[C@H]1OCc2cnnn2CCCC(=O)N([C@H](C)CO)C[C@H]1C	-2	2	·	·	-4	·
CC(=O)c1cccc(-c2ccnc3c2CC(C(=O)Nc2ccc(Cl)c(C(F)(F)F)c2)O3)c1 (stereo not given)	-1	-4	·	·	-1	·
COc1ccc(NS(=O)(=O)c2cc([N+](=O)[O-])ccc2N/N=C\c2c(C)[nH]c3ccccc23)cc1	·	25	72*	5	65*	1	TPT1 inh confirm=75*;RNase T1 inh=86*
O=C(NCc1ccc(F)cc1)c1cc(C2CCCN(C(=O)c3ccc4ccccc4c3)C2)on1 (stereo not given)	3	0	·	·	2	·
COC(=O)c1ccc(N)c(N=CC2=C(O)CC(C)(C)CC2=O)c1	·	26	31*	2	22	-3	TPT1 inh confirm=9;RNase T1 inh=13
CCOC(=O)c1c(N)n(C2CC(C)(C)NC(C)(C)C2)c2nc3ccccc3nc12	12	-5	2	0	1	-2
CNC(=O)C[C@H]1C(=O)N(CCc2ccccc2)C[C@@H]1Cc1ccccc1	-5	0	·	·	-2	·
Cc1c(Cc2ccccc2)sc(/N=C/c2c(O)ccc3ccccc23)c1C(N)=O	·	87	94*	-5	38*	9	TPT1 inh confirm=48*;RNase T1 inh=57*
COc1ccc(C(=O)c2c(N)sc3c2CCN(C)C3)cc1	1	3	42*	4	-13	1	TPT1 inh confirm=40*;RNase T1 inh=48*
COc1ccc(/C=C2\CCC/C(=C\C=N\N(C)C)C2=O)cc1	·	29	37*	1	13	7	TPT1 inh confirm=45*;RNase T1 inh=55*
Cn1cccc1CC(=O)N/N=C/c1cccc2ccccc12	-14	1	33*	-3	-2	2	TPT1 inh confirm=20;RNase T1 inh=30*
SMILES	Rpn11 block	CSN deneddyl inh	TPT1 inh	IDE cell activ	HNF4A DNA FP	IDE inh	others
Cc1ccc(C2C3=C(CCCC3=O)OC3=C2C(=O)CCC3)cc1	-1	4	54*	2	1	1	TPT1 inh confirm=8;RNase T1 inh=10
Cc1cc(C)cc(NC(=S)Nc2cccc3cnccc23)c1	2	37*	·	-3	2	·
Cc1cccc(C)c1Cn1c(C)c(C(=O)NCc2ccc([N+](=O)[O-])cc2)sc1=O	-2	-2	·	·	-4	·
N#CC1(C#N)CC(C=O)=C(N)C1(C#N)CC(=O)c1ccc(F)cc1 (stereo not given)	12	20	57*	-13	2	11	TPT1 inh confirm=32*;RNase T1 inh=42*
O=C(c1ccc(N2CCCC2=O)cc1)N1CCOCC1	-9	-1	65*	-1	0	1	TPT1 inh confirm=5;RNase T1 inh=6
CCN1CCN(Cc2ccc(NC(=O)c3ccc(C)c(/C=C/c4cnc(Nc5cc(N6CCNCC6)nc(C)n5)cn4)c3)cc2C(F)(F)F)CC1	·	57*!	78*	2	125	1	TPT1 inh confirm=83*;RNase T1 inh=87*
CN(C)S(=O)(=O)c1cc(NC(=O)CN2CCCc3ccccc32)ccc1Cl	·	7	46*	-2	15	0	TPT1 inh confirm=51*;RNase T1 inh=61*
CCOc1cccc(C(=O)Nc2cccc(-c3nnc(-c4ccccc4)o3)c2)c1	0	-2	-1	-10	1	0
COc1cc(/C=C(\C#N)c2nn(CCO)c(N)c2C#N)cc(OC)c1OC	11	1	4	3	2	2
CCC(=O)c1ccc(OCC(=O)Nc2cccc(S(=O)(=O)N(C)c3ccccc3)c2)cc1	6	-6	·	-8	1	11
COc1ccccc1NC(=O)/C(C#N)=C/c1cc([N+](=O)[O-])ccc1N1CCCC1	-140	-77	38*	2	-105	-8	TPT1 inh confirm=74*;RNase T1 inh=85*
CC(C)c1ccc(C(=O)CN2C(=O)NC3(CCc4ccccc43)C2=O)cc1 (stereo not given)	2	4	·	6	4	2
COc1ccc(NC(=S)N2CCC3CC2c2c(Cl)cccc23)c(OC)c1 (stereo not given)	4	-2	·	·	-3	·
Clc1cccc(Nc2nc(-c3ccncc3)nc3ccccc23)c1	7	0	2	4	8	0
CC(C)NC(=O)C1(C)CSCC(=O)N1CCCn1ccnc1 (stereo not given)	·	7	·	·	-18	·
O=c1cc(CN2CCCCC2)c2ccccc2o1	8	7	·	·	0	·
CC[C@@H](C)[C@H](NC(=O)CNC(=O)Cc1c(C)c2c(cc(C)c3c(C)coc32)oc1=O)C(=O)O	-3	0	51*	-2	2	-2	TPT1 inh confirm=6;RNase T1 inh=7
O=C1C2C(C(=O)N1Cc1ccco1)C1C=CC2C12CC2 (stereo not given)	1	-3	-1	1	0	5
COc1ccc(CCN2CC(C(=O)NCc3cc(C)on3)CCC2=O)cc1 (stereo not given)	-5	-2	·	-3	3	·

Bioassay records deposited in PubChem by several laboratories.
